Activity data for 3 compounds are collected here from ChEMBL document CHEMBL1136960, “Oxidation of carbidopa by tyrosinase and its effect on murine melanoma” (Bioorg Med Chem Lett, 2009).

Structures are written as SMILES. Calls of active or inactive are those of the source. The calls are words filed in the database; no cut-off is given here.

Data set [1] in a line: Cytotoxicity against mouse HECa10 cells by MTT assay. The format is cell-based. The gist of the method:
(§1)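 Control lines used: NIH3T3 (ATCC) and HECa10 (lymph node-derived). Cells seeded at 2 × 10³ per well in RPMI 1640 with 10% FBS, 37 °C, 5% CO₂. Compounds added after 24 h in quadruplicate (10–2000 µM, eleven concentrations), then 24 or 48 h exposure. MTT for 3 h, formazan dissolved in acid–isopropanol, A570. Survival is percent of initial absorbance.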
(Tetrazolium dyes change colour on reduction, which living cells bring about.)

A short description of data set [2]: Cytotoxicity against mouse NIH/3T3 cells by MTT assay. The following applies: nih3t3. Type of data set: cell-based. In short, it runs like this:
as §1

Data set [3] concerns B16-F10. Put plainly: Cytotoxicity against mouse B16F10 cells after 24 hrs by MTT assay. Type of data set: functional, cell-based. In short, it runs like this:
(§2)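 B16(F10) murine melanoma cells seeded at 2 × 10³ per well in RPMI 1640 with 10% FBS, 37 °C, 5% CO₂. After 24 h, compounds added in quadruplicate at eleven concentrations (10–2000 µM), then incubated a further 24 or 48 h. MTT (0.5 mg/mL in PBS) for 3 h at 37 °C, formazan dissolved in acid–isopropanol, A570. Survival = absorbance at time t / initial absorbance × 100%.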

For data set [4], the system named is B16-F10. The data set can be described thus: Cytotoxicity against mouse B16F10 cells after 48 hrs by MTT assay. Type of data set: functional, cell-based. The gist of the method: as §2
The test system of data set [5] is B16-F10. Put plainly: Cytotoxicity against mouse B16F10 cells at 250 uM after 48 hrs by MTT assay. Type of data set: functional, cell-based. The gist of the method:
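B16(F10) cells at 2 × 10³ per well in RPMI 1640 with 10% FBS, 37 °C, 5% CO₂. Compound added after 24 h in quadruplicate, with 250 µM among the tested concentrations, then incubated 48 h. MTT 0.5 mg/mL for 3 h, formazan dissolved in acid–isopropanol, read at 570 nm. Survival expressed as percent of initial absorbance.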

For `Cc1cc2cc(O)c(O)cc2nn1`, the Activity result in data set [1] and in data set [2] was “Toxic” in each case. In addition, in data set [3], the outcome was inactive. The result in data set [4] was Active.

Regarding `CC(Cc1ccc(O)c(O)c1)C(=O)O` (stereo unspecified), the Activity result in data set [1] is “Toxic”; in data set [2], “Toxic”; in data set [3] it was “Dose-dependent effect”; in data set [4], “Dose-dependent effect”.

On to `C[C@@](Cc1ccc(O)c(O)c1)(NN)C(=O)O.O` [CARBIDOPA], for which the Activity entry in data set [1] and in data set [2] was “Toxic” in each case. In data set [5], the outcome was Active.
